Laboratory results from ChEMBL document CHEMBL1153337, “Small molecule antagonists of the gonadotropin-releasing hormone (GnRH) receptor: structure-activity relationships of small heterocyclic groups appended to the 2-phenyl-4-piperazinyl-benzimidazole template” (Bioorg Med Chem Lett, 2009).
Values after ≈ are worked out from the molar mass of the structure shown.

Columns and labels:
[1] = target: T1, Gonadotropin-releasing hormone receptor (Homo sapiens) (UniProt P30968); experiment: Displacement of [125I]-(D-Trp6)-GnRH from human GnRH receptor at 50 nM
T1 sequence (whole entry): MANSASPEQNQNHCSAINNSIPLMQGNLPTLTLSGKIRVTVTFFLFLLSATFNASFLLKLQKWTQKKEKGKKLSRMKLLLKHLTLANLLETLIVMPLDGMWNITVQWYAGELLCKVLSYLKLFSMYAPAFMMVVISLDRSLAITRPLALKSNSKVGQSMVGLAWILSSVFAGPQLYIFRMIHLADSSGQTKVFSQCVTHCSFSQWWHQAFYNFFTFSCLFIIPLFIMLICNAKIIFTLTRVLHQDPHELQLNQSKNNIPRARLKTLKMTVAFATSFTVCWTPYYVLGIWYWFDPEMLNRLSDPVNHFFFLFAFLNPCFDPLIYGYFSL

[2] = target: T2, Gonadotropin-releasing hormone receptor (Homo sapiens, UniProt P30968); experiment: Displacement of [125I]-(D-Trp6)-GnRH from human GnRH receptor
T2 sequence (P30968 whole entry): T1 sequence (whole entry)
Summary of the method: (§1)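 Competition binding at overexpressed human or rat GnRH receptors against 125I-(D-Trp6)-GnRH; IC50 averaged from two independent experiments run in triplicate.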

[3] = target: T3, Gonadotropin-releasing hormone receptor (Rattus norvegicus, UniProt P30969); experiment: Displacement of [125I]-(D-Trp6)-GnRH from rat GnRH receptor; summary of the method: as §1
T3 sequence (P30969 whole entry): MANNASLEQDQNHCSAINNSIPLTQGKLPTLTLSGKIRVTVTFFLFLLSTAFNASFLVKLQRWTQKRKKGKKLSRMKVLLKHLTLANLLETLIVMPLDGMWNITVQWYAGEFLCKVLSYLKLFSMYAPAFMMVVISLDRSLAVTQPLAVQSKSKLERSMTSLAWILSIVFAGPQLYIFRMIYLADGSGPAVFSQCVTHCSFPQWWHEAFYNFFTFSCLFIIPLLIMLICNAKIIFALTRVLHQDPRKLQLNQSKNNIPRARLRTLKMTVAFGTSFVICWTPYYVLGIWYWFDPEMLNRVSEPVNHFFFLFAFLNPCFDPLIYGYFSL

CYP3A4 = CYP3A4 (Homo sapiens, UniProt P08684); experiment: Inhibition of CYP3A4 at 3 uM; format: ADME
Chain of CYP3A4 (P08684 whole entry): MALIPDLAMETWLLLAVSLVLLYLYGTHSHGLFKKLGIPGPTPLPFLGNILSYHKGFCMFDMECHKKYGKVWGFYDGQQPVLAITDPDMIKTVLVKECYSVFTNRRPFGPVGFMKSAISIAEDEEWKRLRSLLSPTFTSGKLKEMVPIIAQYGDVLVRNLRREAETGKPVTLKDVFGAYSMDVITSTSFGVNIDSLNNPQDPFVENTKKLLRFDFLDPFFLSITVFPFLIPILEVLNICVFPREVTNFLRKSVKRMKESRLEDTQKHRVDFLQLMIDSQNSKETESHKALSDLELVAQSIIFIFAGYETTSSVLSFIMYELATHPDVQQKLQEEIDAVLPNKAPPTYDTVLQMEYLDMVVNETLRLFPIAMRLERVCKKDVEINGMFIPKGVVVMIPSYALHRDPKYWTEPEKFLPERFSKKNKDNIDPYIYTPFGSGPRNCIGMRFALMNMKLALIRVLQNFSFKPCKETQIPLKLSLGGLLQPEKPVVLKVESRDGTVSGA

[4] = target: T2, Gonadotropin-releasing hormone receptor; experiment: Antagonist activity at human recombinant GnRH receptor expressed in HEK293 cells assessed as reduction in (D-Trp6)-GnRH-stimulated IP production by whole cell assay; format: functional, cell-based
Summary of the method: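 Whole-cell assay, cells stimulated with (D-Trp6)-GnRH; compound-driven reduction of inositol phosphate read as IC50.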

CYP2C9 = CYP2C9 (Homo sapiens, UniProt P11712); experiment: Inhibition of CYP2C9 at 3 uM; format: ADME
Chain of CYP2C9 (P11712 whole entry): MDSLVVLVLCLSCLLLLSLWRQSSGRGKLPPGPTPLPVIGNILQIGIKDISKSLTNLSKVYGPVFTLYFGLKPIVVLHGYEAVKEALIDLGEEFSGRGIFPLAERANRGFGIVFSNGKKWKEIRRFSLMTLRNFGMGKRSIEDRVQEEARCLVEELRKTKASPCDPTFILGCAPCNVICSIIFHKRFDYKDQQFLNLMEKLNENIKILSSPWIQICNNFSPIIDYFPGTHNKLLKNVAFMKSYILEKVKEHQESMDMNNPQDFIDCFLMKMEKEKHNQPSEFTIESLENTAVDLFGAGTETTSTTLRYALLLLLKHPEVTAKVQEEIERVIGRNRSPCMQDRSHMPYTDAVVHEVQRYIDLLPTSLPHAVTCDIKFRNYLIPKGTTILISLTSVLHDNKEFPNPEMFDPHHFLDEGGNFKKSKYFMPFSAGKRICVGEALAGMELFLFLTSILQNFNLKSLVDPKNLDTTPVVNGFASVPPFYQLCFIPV

[5] = Reduction in leutinizing hormone release in (D-Trp6)-GnRH-stimulated rat primary pituitary cells by RIA; format: functional, cell-based; details: Pituitary gland cell
Summary of the method: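 Primary rat pituitary cells stimulated with (D-Trp6)-GnRH; compound-driven reduction of LH release read as IC50.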

[6] = Solubility at pH 7.4; format: physicochemical; details: buffer
CYP2D6 = CYP2D6 (Homo sapiens, UniProt P10635); experiment: Inhibition of CYP2D6 at 3 uM; format: ADME
Chain of CYP2D6 (P10635 whole entry): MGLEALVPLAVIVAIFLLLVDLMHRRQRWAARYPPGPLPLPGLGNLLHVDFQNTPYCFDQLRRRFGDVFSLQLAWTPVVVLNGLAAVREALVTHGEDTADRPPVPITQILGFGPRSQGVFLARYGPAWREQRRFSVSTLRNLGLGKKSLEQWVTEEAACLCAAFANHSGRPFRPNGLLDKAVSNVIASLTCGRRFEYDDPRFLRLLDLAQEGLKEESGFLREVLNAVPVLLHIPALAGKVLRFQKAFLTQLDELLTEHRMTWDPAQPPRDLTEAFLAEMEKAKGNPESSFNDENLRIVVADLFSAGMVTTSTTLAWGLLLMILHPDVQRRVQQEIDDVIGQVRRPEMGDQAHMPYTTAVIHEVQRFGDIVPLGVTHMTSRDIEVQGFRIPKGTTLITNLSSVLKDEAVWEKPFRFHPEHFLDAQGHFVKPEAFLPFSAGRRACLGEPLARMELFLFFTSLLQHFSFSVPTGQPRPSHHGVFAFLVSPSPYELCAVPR

[7] = Metabolic stability in rat liver microsomes assessed as half life; format: ADME, Microsome
[8] = Metabolic stability in rat liver microsomes assessed as compound remaining at 1 uM after 15 mins; format: ADME, Microsome; details: read-out: Stability
Rattus norvegicus [9] = experiment: AUC (0 to alpha) in orchidectomized Sprague-Dawley rat at 20 mg/kg, po after 1 day; format: ADME, organism-based, Plasma; set-up: dose 20 mg/kg, route oral; details: in vivo, 24 h
Summary of the method: (§2)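 Orchidectomized SD rats, single oral dose of 20 mg/kg in 0.4 N HCl/2% TWEEN 80; iv arm 1 mg/kg in 20% DMSO/PEG 200 for bioavailability; one-day PK study.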

[10] = Half life in orchidectomized Sprague-Dawley rat at 20 mg/kg, po after 1 day; format: ADME, organism-based; set-up: dose 20 mg/kg, route oral; details: male, in vivo; summary of the method: as §2
[11] = Volume of distribution at steady state in orchidectomized Sprague-Dawley rat at 1 mg/kg, iv after 1 day; format: ADME, organism-based; set-up: dose 1 mg/kg, route intravenous; details: male, in vivo, read-out: Vdss
Summary of the method: (§3)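 Orchidectomized SD rats, single iv dose of 1 mg/kg in 20% DMSO/PEG 200; one-day PK study.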

Rattus norvegicus [12] = experiment: Oral bioavailability in orchidectomized Sprague-Dawley rat at 20 mg/kg after 1 day; format: ADME, organism-based; details: in vivo, 24 h; summary of the method: as §2
[13] = Half life in orchidectomized Sprague-Dawley rat at 1 mg/kg, iv after 1 day; format: ADME, organism-based; set-up: dose 1 mg/kg, route intravenous; details: male, in vivo; summary of the method: as §3

Activity [1] [%] | IC50 [2] [nM] | IC50 [3] [nM] | also measured | SMILES
6 |  |  |  | CC(C)(C)c1ccc(-c2nc3c(N4CCN(Cc5ccsc5)CC4)cccc3[nH]2)cc1
67 |  |  |  | CCCCn1cnc(C)c1CN1CCN(c2cccc3[nH]c(-c4ccc(C(C)(C)C)cc4)nc23)CC1
 | 21 | 290 |  | CC(C)(C)c1ccc(-c2nc3c(N4CCN(Cc5cnc[nH]5)CC4)cccc3[nH]2)cc1
 | 10 | 51 |  | CCn1cc(CN2CCN(c3cccc4[nH]c(-c5ccc(C(C)(C)C)cc5)nc34)CC2)nc1C
 | 7.5 | 28 | inhibition at 3 µM (CYP3A4): 85%; IC50 [4]: 44 nM; inhibition at 3 µM (CYP2C9): 23%; IC50 [5]: 250 nM; solubility [6]: 46 µg/mL (≈ 107 µM); inhibition at 3 µM (CYP2D6): 14%; half-life [7]: > 30 min | Cc1nc(CN2CCN(c3cccc4[nH]c(-c5ccc(C(C)(C)C)cc5)nc34)CC2)c[nH]1
 | 26 | 58 |  | CCCCc1nc(CN2CCN(c3cccc4[nH]c(-c5ccc(C(C)(C)C)cc5)nc34)CC2)cn1C
 | 38 | 450 |  | Cc1nn(C)c(C)c1CN1CCN(c2cccc3[nH]c(-c4ccc(C(C)(C)C)cc4)nc23)CC1
26 |  |  |  | CCc1nc(C)sc1CN1CCN(c2cccc3[nH]c(-c4ccc(C(C)(C)C)cc4)nc23)CC1
 | 43 | 350 |  | CCc1cc(CN2CCN(c3cccc4[nH]c(-c5ccc(C(C)(C)C)cc5)nc34)CC2)nn1C
 | 10 | 34 | inhibition at 3 µM (CYP3A4): 66%; IC50 [4]: 23 nM; inhibition at 3 µM (CYP2C9): 12%; IC50 [5]: 300 nM; solubility [6]: 51 µg/mL (≈ 115 µM); inhibition at 3 µM (CYP2D6): 3%; half-life [7]: 9 min | Cc1nc(CN2CCN(c3cccc4[nH]c(-c5ccc(C(C)(C)C)cc5)nc34)CC2)cn1C
 | 12 | 47 |  | CCCn1cnc(CN2CCN(c3cccc4[nH]c(-c5ccc(C(C)(C)C)cc5)nc34)CC2)c1C
 | 27 | 550 |  | CCc1nc(CN2CCN(c3cccc4[nH]c(-c5ccc(C(C)(C)C)cc5)nc34)CC2)c(C)o1
 |  |  | inhibition at 3 µM (CYP3A4): 74%; remaining at 0.25 h, 1 µM [8]: 12%; inhibition at 3 µM (CYP2C9): 34%; IC50 [5]: 59 nM; solubility [6]: 13 µg/mL (≈ 26.7 µM); inhibition at 3 µM (CYP2D6): 0%; half-life [7]: 5 min | CCn1cc(CN2CCN(c3cccc4[nH]c(-c5ccc(C(C)(C)C)cc5)nc34)CC2)c(=O)[nH]c1=O
 | 46 | 49 | inhibition at 3 µM (CYP3A4): 84%; IC50 [4]: 71 nM; inhibition at 3 µM (CYP2C9): 53%; IC50 [5]: 570 nM; solubility [6]: 3 µg/mL (≈ 6.19 µM); inhibition at 3 µM (CYP2D6): 21%; half-life [7]: > 30 min | CCCCn1cnc(CN2CCN(c3cccc4[nH]c(-c5ccc(C(C)(C)C)cc5)nc34)CC2)c1C
32 |  |  |  | CCn1nc(CN2CCN(c3cccc4[nH]c(-c5ccc(C(C)(C)C)cc5)nc34)CC2)cc1C
26 |  |  |  | CC(C)(C)c1ccc(-c2nc3c(N4CCN(Cc5nccs5)CC4)cccc3[nH]2)cc1
 | 22 | 250 |  | CCc1cc(CN2CCN(c3cccc4[nH]c(-c5ccc(C(C)(C)C)cc5)nc34)CC2)n(C)n1
 | 31 | 740 |  | Cc1nc(C)c(CN2CCN(c3cccc4[nH]c(-c5ccc(C(C)(C)C)cc5)nc34)CC2)o1
 | 57 | 120 |  | CCCn1c(CC)nc(C)c1CN1CCN(c2cccc3[nH]c(-c4ccc(C(C)(C)C)cc4)nc23)CC1
 | 705 |  |  | Cc1ccc(CN2CCN(c3cccc4[nH]c(-c5ccc(C(C)(C)C)cc5)nc34)CC2)o1
7 |  |  |  | CC(C)(C)c1ccc(-c2nc3c(N4CCN(Cc5ccc[nH]5)CC4)cccc3[nH]2)cc1
 | 20 | 120 |  | CCc1nc(C)c(CN2CCN(c3cccc4[nH]c(-c5ccc(C(C)(C)C)cc5)nc34)CC2)s1

Activity [1] [%] | IC50 [2] [nM] | IC50 [3] [nM] | also measured | SMILES
12 |  |  |  | CC(C)(C)c1ccc(-c2nc3c(N4CCN(Cc5ccco5)CC4)cccc3[nH]2)cc1
 | 27 |  |  | Cc1nc(C)c(CN2CCN(c3cccc4[nH]c(-c5ccc(C(C)(C)C)cc5)nc34)CC2)s1
24 |  |  |  | CC(C)(C)c1ccc(-c2nc3c(N4CCN(Cc5cccs5)CC4)cccc3[nH]2)cc1
 | 68 |  |  | Cc1n[nH]c(C)c1CN1CCN(c2cccc3[nH]c(-c4ccc(C(C)(C)C)cc4)nc23)CC1
 | 29 | 57 |  | CCCn1c(CC)nc(CN2CCN(c3cccc4[nH]c(-c5ccc(C(C)(C)C)cc5)nc34)CC2)c1C
25 |  |  |  | Cn1nccc1CN1CCN(c2cccc3[nH]c(-c4ccc(C(C)(C)C)cc4)nc23)CC1
 | 11 | 69 |  | CCc1nc(CN2CCN(c3cccc4[nH]c(-c5ccc(C(C)(C)C)cc5)nc34)CC2)cn1CC
 | 23 | 310 |  | Cc1cc(CN2CCN(c3cccc4[nH]c(-c5ccc(C(C)(C)C)cc5)nc34)CC2)n(C)n1
 | 37 | 320 |  | CCc1nc(C)c(CN2CCN(c3cccc4[nH]c(-c5ccc(C(C)(C)C)cc5)nc34)CC2)o1
6 |  |  |  | Cn1cccc1CN1CCN(c2cccc3[nH]c(-c4ccc(C(C)(C)C)cc4)nc23)CC1
 | 18 | 78 |  | CCc1nc(CN2CCN(c3cccc4[nH]c(-c5ccc(C(C)(C)C)cc5)nc34)CC2)cn1C
20 |  |  |  | CC(C)(C)c1ccc(-c2nc3c(N4CCN(Cc5ccoc5)CC4)cccc3[nH]2)cc1
4 |  |  |  | CCCCc1nc(C)c(CN2CCN(c3cccc4[nH]c(-c5ccc(C(C)(C)C)cc5)nc34)CC2)s1
40 |  |  |  | CC(C)(C)c1ccc(-c2nc3c(N4CCN(Cc5ncc[nH]5)CC4)cccc3[nH]2)cc1
 | 19 | 61 |  | Cc1c(CN2CCN(c3cccc4[nH]c(-c5ccc(C(C)(C)C)cc5)nc34)CC2)ncn1C(C)C
 | 33 | 98 |  | Cn1cnc(CN2CCN(c3cccc4[nH]c(-c5ccc(C(C)(C)C)cc5)nc34)CC2)c1
 | 90 | 850 |  | Cc1ncoc1CN1CCN(c2cccc3[nH]c(-c4ccc(C(C)(C)C)cc4)nc23)CC1
 | 83 |  |  | Cc1cc(CN2CCN(c3cccc4[nH]c(-c5ccc(C(C)(C)C)cc5)nc34)CC2)nn1C
 | 21 |  |  | Cc1nc(CN2CCN(c3cccc4[nH]c(-c5ccc(C(C)(C)C)cc5)nc34)CC2)c(C)s1
 | 8 | 49 | IC50 [4]: 13 nM; IC50 [5]: 296 nM; solubility [6]: 25 µg/mL (≈ 51.6 µM); half-life [7]: 12 min | CCc1nc(CN2CCN(c3cccc4[nH]c(-c5ccc(C(C)(C)C)cc5)nc34)CC2)c(C)n1CC
 | 18 | 41 | AUC (Rattus norvegicus [9]): 3830 ng·h/mL; inhibition at 3 µM (CYP3A4): 85%; half-life [10]: 174 min; IC50 [4]: 43 nM; Vd [11]: 0.2 L/kg; inhibition at 3 µM (CYP2C9): 19%; IC50 [5]: 240 nM; solubility [6]: 55 µg/mL (≈ 117 µM); F (Rattus norvegicus [12]): 100%; half-life [13]: 54 min; inhibition at 3 µM (CYP2D6): 13%; half-life [7]: 25 min | CCCn1cc(CN2CCN(c3cccc4[nH]c(-c5ccc(C(C)(C)C)cc5)nc34)CC2)nc1C
